KCNQ1 inh: human KCNQ1 channel inhibition | CHO-K1 KCNQ1, FluxOR thallium flux fluorescence; active compounds read high | actives 1.3% (n = 310,000) | P51787 | B-score at 10 µM;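 active = compounds whose thallium flux B-score, printed positive for inhibition, exceeds three library SD while starting fluorescence stays within three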;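 note: channel opened by potassium depolarization with thallium stimulus after 20 min compound exposure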
KCC2 mod: KCC2 (human) Cl- transport modulation | Q9H2X9 | KCC2 cells, thallium flux FluoZin-2 fluorescence | B-score of Tl+ flux slope (higher = more flux/activation; lower = inhibition) at 10 µM | actives 2.2% (n = 190,000) | AID 1456;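 active = thallium flux slope and its plate-corrected score both differing from the plate sample mean at a set confidence after two filtering rounds, in either direction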;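 note: slope of fluorescence scaled to starting intensity during 10 to 20 s after thallium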
hERG rescue: compounds protecting human hERG from proarrhythmic drug block. Q12809. CHO-hERG, FluxOR thallium flux, dofetilide IC70 present. activation (rescue from dofetilide block), less the hit threshold, % at 10 µM. actives 0.51% (n = 310,000). AID 1511;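 active = activation above the mean of controls blocked by dofetilide plus 5 SD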;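 note: thallium influx through hERG after potassium depolarization seen as dye fluorescence rise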
KCNK3 inh: human KCNK3 channel inhibition, primary screen; B-score at 10 µM; AID 602410; CHO-KCNK3 thallium flux, FluxOR fluorescence; active compounds read low; actives 0.84% (n = 340,000);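 active = B-score under library mean minus 4 SD, starting fluorescence ratio at most library mean plus 5 SD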;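 note: more negative B-score means stronger inhibition of thallium flux through KCNK3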
Target sequence (O14649 whole entry, looked up): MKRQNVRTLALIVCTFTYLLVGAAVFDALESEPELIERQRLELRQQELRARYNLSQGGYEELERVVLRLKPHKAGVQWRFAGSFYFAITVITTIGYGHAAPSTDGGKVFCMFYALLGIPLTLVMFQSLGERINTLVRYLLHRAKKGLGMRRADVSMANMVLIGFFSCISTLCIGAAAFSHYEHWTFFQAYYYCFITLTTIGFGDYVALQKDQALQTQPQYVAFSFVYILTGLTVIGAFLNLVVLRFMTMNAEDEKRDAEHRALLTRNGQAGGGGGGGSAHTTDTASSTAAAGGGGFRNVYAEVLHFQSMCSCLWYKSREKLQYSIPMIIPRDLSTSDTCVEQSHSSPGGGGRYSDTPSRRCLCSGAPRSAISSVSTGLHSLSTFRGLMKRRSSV
KCNK9 inh: blocks the human KCNK9 two-pore domain potassium channel | B-score at 10 µM | HEK293 KCNK9, FluxOR thallium flux fluorescence; active compounds read low | actives 1.2% (n = 310,000) | Q9NPC2;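 active = ratio B-score over 3 SD below the library mean, with starting fluorescence within 5 SD of its mean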;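 note: negative B-score means less thallium flux so channel inhibition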
KCNQ1 act: human KCNQ1 channel potentiation or activation. CHO-K1 KCNQ1, thallium flux FluxOR fluorescence; active compounds read high. B-score at 10 µM. actives 0.35% (n = 310,000). AID 2648;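 active = fluorescence ratio B-score, a plate-corrected score, at least three library SD, with initial intensity B-score within 5 SD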
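Doses: Single concentration per compound, DMSO matched to controls | Test system: KCNQ1-transfected CHO-K1 cells | Timing: 90 min dye loading and 20 min compound exposure, both at room temperature | Measured by: Kinetic FluxOR thallium fluorescence, 10-s 1-Hz baseline, 110-s post-stimulus read | Medium: Assay buffer with matched DMSO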
KCNK9 inh conf: human KCNK9 inhibitor confirmation; shares compounds with KCNK9 inh; HEK293 KCNK9 cells, FluxOR thallium flux fluorescence; inhibition, % at 10 µM; actives 43% (n = 4,900);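 active = thallium signal inhibited by more than 5 SD of the compound-free buffer control wells, on both duplicate plates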;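 note: 0% = assay buffer control wells without compound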
Kir21 sel: mouse Kir2.1 off-target activity of KCNK9 modulators; actives 4% (n = 4,900); inhibition, % at 10 µM; shares compounds with KCNK9 inh; AID 492993; Kir2.1 cells, FluxOR thallium flux fluorescence;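 active = thallium signal drop more than 5 SD beyond the mean of the no-compound control wells, seen in both duplicate plates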;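 note: signal is fluorescence rise after thallium addition divided by baseline fluorescence; plate controls were assay buffer only for no effect and full block by chlorpromazine control for full effect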
HEK293 Tl ctr: second check of KCNK9 modulator effects in non-induced HEK293 cells. FluxOR thallium flux. inhibition, % at 10 µM. actives 40% (n = 4,900). shares compounds with KCNK9 inh. AID 492997;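 active = thallium signal drop beyond 5 SD of the untreated control mean, on both duplicate plates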;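 note: plate controls were buffer only IC0 wells for no effect and SID17386958 at its maximal inhibitory level for full effect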
KCNK3 confirm: confirmation of human KCNK3 two-pore domain potassium channel inhibitors | CHO-KCNK3 thallium flux, FluxOR fluorescence; 0% buffer, 100% carvedilol maximal block | ratio percent of control, % at 10 µM | shares compounds with KCNK3 inh | actives 99% (n = 2,400) | AID 651638;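 active = ratio percent of control, averaged over triplicates, above buffer control mean plus 5 SD, cut at about 64% in these data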;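 note: ratio is the fluorescence rise from min to max over baseline after thallium stimulus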
KCNK3 noninduced: KCNK3 inhibitor counter-screen hit in non-induced cells; shares compounds with KCNK3 inh; non-induced KCNK3 parental cells, FluxOR thallium flux; active compounds read low; thallium flux ratio (lower = more inhibition) at 10 µM; actives 40% (n = 2,400); AID 651747;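 active = thallium flux ratio, averaged over three wells, more than 5 SD below the buffer control mean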;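 note: host cells are CHO cells without KCNK3 induction; ratio is peak minus trough fluorescence over baseline then normalized to buffer controls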
An asterisk follows results filed as active; i = inactive; nt = no result given. A selection: hits, their analogues and other compounds. The true share with any hit is near 4.1%.

SMILES	KCNQ1 inh	KCC2 mod	hERG rescue	KCNK3 inh	KCNK9 inh	KCNQ1 act	KCNK9 inh conf	Kir21 sel	HEK293 Tl ctr	KCNK3 confirm	KCNK3 noninduced
COc1ccc2oc(C(=O)N3CCN(C/C=C/c4ccccc4)CC3)c(C)c2c1	nt	nt	nt	i	nt	nt	nt	nt	nt	nt	nt
Cc1ccc2cccc(NC(=S)NC(=O)c3ccn(C)n3)c2n1	i	nt	-6	i	i	i	nt	nt	nt	nt	nt
Cc1cc(NC(=O)CSc2cc(Cl)ccc2Cl)n(-c2ccccc2)n1	i	-1.3	-22	-9.6*	-10*	i	48%*	i	i	127*	0.14*
COC(=O)c1cc(COc2ccc3oc(C)c(C(=O)OC(C)C)c3c2)c(C)o1	i	nt	-5	i	-10*	i	i	i	46%*	92*	0.14*
Cc1cc(C)c(-c2csc(NC(=O)/C=C/c3cccs3)n2)c(C)c1	i	-0.51	-5	i	i	i	i	i	i	nt	nt
CCc1c(C)sc2nc3c(C(=O)N4CCOCC4)cc(C(=O)c4cc(F)ccc4O)cn3c(=O)c12	i	0.18	-6	-8.8*	-13*	i	i	i	24%*	96*	i
Cc1ccccc1NC(=O)c1nn(C)c(C(=O)Nc2ccccc2C)c1[N+](=O)[O-]	i	nt	-2	i	i	i	nt	nt	nt	nt	nt
CC1CCCN(CCOCCOc2ccc(Br)cc2Cl)C1 (stereo not drawn)	i	0.57	-10	i	i	i	nt	nt	nt	nt	nt
C=CCC(c1ccccc1F)N(CCN1CCOCC1)C(=O)Nc1cccc(Cl)c1 (stereo not drawn)	i	-0.77	-14	-8.9*	-13*	i	57%*	i	40%*	127*	0.14*
CC(C)(C)Nc1nc(Nc2ccc([N+](=O)[O-])cc2)nc(NC(C)(C)C)n1	8*	nt	-11	-11*	-13*	i	46%*	i	34%*	128*	0.13*
COc1cc(OC)cc(C(=O)NNC(=O)C(CCC(N)=O)NS(=O)(=O)c2ccc(Cl)cc2)c1 (stereo not drawn)	nt	nt	nt	i	nt	nt	nt	nt	nt	nt	nt
Cc1ccc(-n2c(C)nnc2SCC(=O)N(C)c2c(N)n(Cc3ccccc3)c(=O)[nH]c2=O)cc1	nt	nt	nt	i	nt	nt	nt	nt	nt	nt	nt
CCc1cc(=O)n2c([nH]c3ccccc32)c1C#N	i	-1.4	-11	i	i	i	nt	nt	nt	nt	nt
CCc1noc(C)c1C(=O)N1CCSC1=Nc1cccc(Cl)c1C	6*	nt	-17	-11*	-8.9*	i	64%*	i	42%*	113*	i
O=C1C=C(c2ccc(Cl)c(C(F)(F)F)c2)C[C@@H](c2ccc3c(c2)OCO3)C1	nt	nt	nt	i	nt	nt	nt	nt	nt	nt	nt
Cc1ccc(NC(=O)CN(c2ccc(Cl)cc2)S(=O)(=O)c2cc([N+](=O)[O-])ccc2Cl)c(C)c1	i	-1.5	-7	-15*	-14*	i	62%*	i	36%*	115*	i
CCOC(=O)c1c(NC(=O)Cn2nc(C(F)F)cc2C(F)F)sc(C)c1C	i	-1.2	-8	-13*	-10*	i	57%*	i	46%*	107*	i
Cc1ccc(NC(=O)c2cc(-c3ccccc3)nn2-c2ccccc2)cc1	i	0.27	-1	i	i	i	i	i	i	nt	nt
